In ChEMBL document CHEMBL4257584, “Sterol 14α-Demethylase Structure-Based Optimization of Drug Candidates for Human Infections with the Protozoan Trypanosomatidae” (J Med Chem, 2018):
Calls of active or inactive are those of the source. No cut-off for these calls is given here.

Columns and labels:
[1] = Hepatic clearance in CD1 mouse liver microsomes at 1 uM preincubated for 5 mins followed by NADPH addition and measured after 45 mins by LC/MS/MS analysis; assay type: ADME, microsome
[2] = Hepatic clearance in Sprague-Dawley rat liver microsomes at 1 uM preincubated for 5 mins followed by NADPH addition and measured after 45 mins by LC/MS/MS analysis; assay type: ADME, microsome
Summary of the method: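 Pooled liver microsomes at 0.5 mg/mL: human (mixed gender), male Sprague-Dawley rat, or male CD-1 mouse, with test compound at 1 μM, triplicate. In vitro t1/2 is scaled to CLint (45 mg microsomes/g liver; 45 g liver/kg scaling factor). CLhep uses well-stirred model with hepatic blood flow 21 (human), 70 (rat), 90 (mouse) mL/min/kg.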

[3] = Drug uptake in BALB/c mouse lungs at 25 mg/kg, po via gavage measured after 4 hrs post dose by […]; assay type: ADME, organism-based, Lung; conditions: read-out: Drug uptake
Summary of the method: (§1)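 BALB/c mice get a single oral gavage dose of 25 mg/kg; tissues are collected 4 h post-dose. About 100 mg tissue is diluted 5-fold in PBS and homogenized. Homogenate is extracted as for plasma (ketoconazole internal standard, acetonitrile extraction) and quantified by HPLC-UV at 291 nm, 0.1 μM detection limit, n=2.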

[4] = Drug uptake in BALB/c mouse liver at 25 mg/kg, po via gavage measured after 4 hrs post dose by […]; assay type: ADME, organism-based; conditions: read-out: Drug uptake; summary of the method: as §1
[5] = Lipophilicity, log P of the compound; assay type: physicochemical; conditions: octanol/water
[6] = Intrinsic clearance in Sprague-Dawley rat liver microsomes at 1 uM preincubated for 5 mins followed by NADPH addition and measured after 45 mins by LC/MS/MS analysis; assay type: ADME, microsome; conditions: read-out: CLH
[7] = Half life in CD1 mouse liver microsomes at 1 uM preincubated for 5 mins followed by NADPH addition and measured by LC/MS/MS analysis; assay type: ADME, microsome; conditions: mouse, microsomes, 1 µM
[8] = Intrinsic clearance in CD1 mouse liver microsomes at 1 uM preincubated for 5 mins followed by NADPH addition and measured after 45 mins by LC/MS/MS analysis; assay type: ADME, microsome; conditions: read-out: CLH
[9] = Half life in human liver microsomes at 1 uM preincubated for 5 mins followed by NADPH addition and measured by LC/MS/MS analysis; assay type: ADME, microsome; conditions: microsomes, 1 µM
[10] = Maximum plasma concentration in BALB/c mouse at 25 mg/kg, po via gavage by […]; assay type: ADME, organism-based; design: dose 25 mg/kg, route oral
Summary of the method: (§2)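 Single oral gavage dose of 25 mg/kg in BALB/c mice; blood sampled at 1, 2, 4, 6, 10, 16, 24 h. Plasma is diluted in PBS with ketoconazole internal standard, extracted with 80% acetonitrile, dried and redissolved. Analysed by reversed-phase HPLC with UV at 291/250 nm, 0.1 μM detection limit. Lifetime is time until undetectable.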

[11] = Drug uptake in BALB/c mouse heart at 25 mg/kg, po via gavage measured after 4 hrs post dose by […]; assay type: ADME, organism-based; conditions: read-out: Drug uptake; summary of the method: as §1
[12] = Drug uptake in BALB/c mouse brain at 25 mg/kg, po via gavage measured after 4 hrs post dose by […]; assay type: ADME, organism-based; conditions: read-out: Drug uptake; summary of the method: as §1
[13] = Plasma concentration in BALB/c mouse assessed as time until the compound becomes undetectable at 25 mg/kg, po via gavage […]; assay type: ADME, organism-based; conditions: in vivo; summary of the method: as §2
[14] = Drug uptake in BALB/c mouse spleen at 25 mg/kg, po via gavage measured after 4 hrs post dose by […]; assay type: ADME, organism-based; conditions: read-out: Drug uptake; summary of the method: as §1
[15] = Drug uptake in BALB/c mouse blood at 25 mg/kg, po via gavage measured after 4 hrs post dose by […]; assay type: ADME, organism-based; conditions: read-out: Drug uptake; summary of the method: as §1
[16] = Intrinsic clearance in human liver microsomes at 1 uM preincubated for 5 mins followed by NADPH addition and measured after 45 mins by LC/MS/MS analysis; assay type: ADME, microsome; conditions: read-out: CLH
[17] = Half life in Sprague-Dawley rat liver microsomes at 1 uM preincubated for 5 mins followed by NADPH addition and measured by LC/MS/MS analysis; assay type: ADME, microsome; conditions: microsomes, 1 µM
[18] = Cmax in BALB/c mouse at 25 mg/kg, po via gavage measured after 2 hrs post dose by […]; assay type: ADME, organism-based; design: dose 25 mg/kg, route oral; conditions: in vivo; summary of the method: as §2
[19] = Hepatic clearance in human liver microsomes at 1 uM preincubated for 5 mins followed by NADPH addition and measured after 45 mins by LC/MS/MS analysis; assay type: ADME, microsome
Mus musculus [20] = assay: Toxicity in Swiss Webster mouse assessed as effect on heart weight at 200 mg/kg, po administered as single dose measured after 48 hrs; assay type: organism-based; conditions: in vivo
Summary of the method: (§3)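 Swiss Webster mice (21–23 g, n=3) get a single oral 200 mg/kg dose, given as in the PK study. They are inspected for toxic and sub-toxic signs per OECD guidelines (behaviour, motility, neurological state, skin, fur), and body weight is tracked 0–48 h. At 48 h, mice are euthanized and organ weights are normalized to body weight. Blood is taken for haematology and plasma biochemistry.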

Mus musculus [21] = assay: Toxicity in Swiss Webster mouse assessed as effect on liver weight at 200 mg/kg, po administered as single dose measured after 48 hrs; assay type: organism-based; conditions: in vivo; summary of the method: as §3
Trypanosoma cruzi [22] = assay: Antiparasitic activity against GFP-expressing Trypanosoma cruzi Tulahuen amastigote formss infected in cardiomyocytes assessed as reduction in rate of parasite multiplication within infected cardiomyocytes measured at 72 hrs post infection by fluorescence microscopy; assay type: functional, organism-based
Summary of the method: (§4)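 GFP-expressing trypomastigotes (Tulahuen or Y strain) infect cardiomyocyte monolayers at 10 parasites per cell, in DMEM + 10% FBS. Unbound parasites are washed off. At 24 h of infection, inhibitors at 0.5–25 nM in DMSO/DMEM are added and cultured 48 h. Read-out is at 72 h post-infection as GFP fluorescence (RFU) after PBS wash; microscopy uses paraformaldehyde fixation, DAPI and phalloidin stain. Triplicate.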

Mus musculus [23] = assay: Toxicity in Swiss Webster mouse at 200 mg/kg, po administered as single dose measured after 48 hrs measured at 48 hrs post dose; assay type: organism-based; conditions: in vivo; summary of the method: as §3
[24] = molecular target: Sterol 14-alpha demethylase (Trypanosoma cruzi (strain CL Brener), UniProt Q7Z1V1); assay: Binding affinity to Trypanosoma cruzi Y CYP51A expressed in Escherichia coli
Summary of the method: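 Recombinant CYP51A from Y strain T. cruzi, expressed in E. coli and purified, titrated spectrally at 0.5 μM P450 in 5 cm path cuvettes with ligand over 0.1–1 μM. Type of absorbance change in difference spectra Δ(A430-A411) plotted against ligand concentration. Apparent Kd obtained by fitting to the Morrison quadratic tight-binding equation by nonlinear regression.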

Trypanosoma cruzi [25] = assay: Antiparasitic activity against GFP-expressing Trypanosoma cruzi Y amastigote formss infected in cardiomyocytes assessed as reduction in rate of parasite multiplication within infected cardiomyocytes measured at 72 hrs post infection by fluorescence microscopy; assay type: functional, organism-based; summary of the method: as §4
Mus musculus [26] = assay: Toxicity in Swiss Webster mouse assessed as effect on body weight at 200 mg/kg, po administered as single dose measured after 48 hrs; assay type: organism-based; conditions: in vivo; summary of the method: as §3
[27] = molecular target: Sterol 14-alpha demethylase (Trypanosoma cruzi (strain CL Brener)) (UniProt Q7Z1V1); assay: Inhibition of Trypanosoma cruzi Y CYP51 expressed in Escherichia coli using [3-3H]-eburicol as substrate after 60 mins by LC-MS analysis
Summary of the method: (§5)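 Reconstituted reaction: 1 μM purified CYP51, 2 μM T. brucei NADPH-P450 reductase, 100 μM dilauroylphosphatidylcholine, isocitrate dehydrogenase/isocitrate regeneration, 50 mM K phosphate pH 7.2, 10% glycerol. [3-3H]sterol substrate at 50 μM final (eburicol for T. cruzi; obtusifoliol for T. brucei and L. infantum) with inhibitor at 1.1 μM final. Preincubate 60 s at 37 °C, start with 100 μM NADPH, run 60 min, EtOAc extraction. Gives % inhibition of 14α-demethylation, triplicate, mean ± SD.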

Mus musculus [28] = assay: Toxicity in Swiss Webster mouse assessed as effect on animal behavior at 200 mg/kg, po administered as single dose measured after 48 hrs; assay type: organism-based; conditions: in vivo; summary of the method: as §3
Mus musculus [29] = assay: Toxicity in Swiss Webster mouse assessed as effect on fur profile at 200 mg/kg, po administered as single dose measured after 48 hrs; assay type: organism-based; conditions: in vivo; summary of the method: as §3
Mus musculus [30] = assay: Toxicity in Swiss Webster mouse assessed as effect on neurological conditions at 200 mg/kg, po administered as single dose measured after 48 hrs; assay type: organism-based; conditions: in vivo; summary of the method: as §3
[31] = molecular target: Putative lanosterol 14-alpha-demethylase (Leishmania infantum, UniProt A2TEF2); assay: Binding affinity to Leishmania infantum CYP51 expressed in Escherichia coli
Summary of the method: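 Purified E. coli-expressed L. infantum CYP51 at 0.5 μM is titrated with ligand at 0.1–1 μM in 5 cm path cuvettes. Difference-spectrum absorbance change Δ(A430−A411) is plotted against ligand concentration. Apparent Kd comes from a Morrison (quadratic) tight-binding fit by nonlinear regression.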

Mus musculus [32] = assay: Toxicity in Swiss Webster mouse assessed as effect on kidney weight at 200 mg/kg, po administered as single dose measured after 48 hrs; assay type: organism-based; conditions: in vivo; summary of the method: as §3
Mus musculus [33] = assay: Toxicity in Swiss Webster mouse assessed as effect on spleen weight at 200 mg/kg, po administered as single dose measured after 48 hrs; assay type: organism-based; conditions: in vivo; summary of the method: as §3
Mus musculus [34] = assay: Toxicity in Swiss Webster mouse assessed as effect on lung weight at 200 mg/kg, po administered as single dose measured after 48 hrs; assay type: organism-based; conditions: in vivo; summary of the method: as §3
Mus musculus [35] = assay: Toxicity in Swiss Webster mouse assessed as effect on biochemical plasma parameters at 200 mg/kg, po administered as single dose measured after 48 hrs; assay type: organism-based; conditions: in vivo; summary of the method: as §3
Mus musculus [36] = assay: Toxicity in Swiss Webster mouse assessed as effect on motility at 200 mg/kg, po administered as single dose measured after 48 hrs; assay type: organism-based; conditions: in vivo; summary of the method: as §3
[37] = molecular target: Putative lanosterol 14-alpha-demethylase (Leishmania infantum) (UniProt A2TEF2); assay: Inhibition of Leishmania infantum CYP51 expressed in Escherichia coli using [3-3H]-obtusifoliol as substrate after 60 mins by LC-MS analysis; summary of the method: as §5
Mus musculus [38] = assay: Toxicity in Swiss Webster mouse assessed as effect on skin at 200 mg/kg, po administered as single dose measured after 48 hrs; assay type: organism-based; conditions: in vivo; summary of the method: as §3
[39] = molecular target: Lanosterol 14-alpha-demethylase (Trypanosoma brucei brucei (strain 927/4 GUTat10.1)) (UniProt Q385E8); assay: Inhibition of Trypanosoma brucei […] CYP51 expressed in Escherichia coli using [3-3H]-obtusifoliol as substrate after 60 mins by LC-MS analysis; summary of the method: as §5
Mus musculus [40] = assay: Toxicity in Swiss Webster mouse assessed as alteration in body to organ ratio at 200 mg/kg, po administered as single dose measured after 48 hrs; assay type: organism-based; conditions: in vivo; summary of the method: as §3

Lanosterol 14-alpha-demethylase (Trypanosoma brucei brucei (strain 927/4 GUTat10.1)), sequence (Q385E8 1-481): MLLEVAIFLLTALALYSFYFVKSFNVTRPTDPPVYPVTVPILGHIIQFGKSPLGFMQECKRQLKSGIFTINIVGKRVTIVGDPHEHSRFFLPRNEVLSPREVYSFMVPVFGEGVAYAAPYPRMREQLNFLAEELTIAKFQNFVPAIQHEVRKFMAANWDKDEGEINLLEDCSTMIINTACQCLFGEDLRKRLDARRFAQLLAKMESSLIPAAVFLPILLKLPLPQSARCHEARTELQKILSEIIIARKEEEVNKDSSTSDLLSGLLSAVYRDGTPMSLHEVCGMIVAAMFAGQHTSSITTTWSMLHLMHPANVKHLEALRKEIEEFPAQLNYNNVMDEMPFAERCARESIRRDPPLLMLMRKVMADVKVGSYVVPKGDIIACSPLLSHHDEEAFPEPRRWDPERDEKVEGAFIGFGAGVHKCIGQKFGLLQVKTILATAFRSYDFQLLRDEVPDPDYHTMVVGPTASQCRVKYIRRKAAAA
Sterol 14-alpha demethylase, sequence (Q7Z1V1 whole entry): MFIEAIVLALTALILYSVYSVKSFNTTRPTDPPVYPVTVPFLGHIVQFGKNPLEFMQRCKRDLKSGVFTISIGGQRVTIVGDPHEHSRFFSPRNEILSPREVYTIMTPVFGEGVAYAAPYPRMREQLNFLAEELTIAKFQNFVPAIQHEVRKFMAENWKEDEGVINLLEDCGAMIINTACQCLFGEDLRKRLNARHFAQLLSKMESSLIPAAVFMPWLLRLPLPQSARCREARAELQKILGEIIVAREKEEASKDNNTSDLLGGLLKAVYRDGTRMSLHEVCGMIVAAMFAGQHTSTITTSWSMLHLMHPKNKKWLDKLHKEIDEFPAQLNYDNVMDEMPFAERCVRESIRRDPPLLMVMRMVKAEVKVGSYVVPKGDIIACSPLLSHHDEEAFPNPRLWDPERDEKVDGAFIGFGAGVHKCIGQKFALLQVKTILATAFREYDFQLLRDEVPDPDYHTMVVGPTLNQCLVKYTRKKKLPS
Sterol 14-alpha demethylase (Trypanosoma cruzi (strain CL Brener)), sequence (Q7Z1V1 whole entry, looked up): as the sequence (Q7Z1V1 whole entry) above
Putative lanosterol 14-alpha-demethylase (Leishmania infantum), sequence (A2TEF2 1-480): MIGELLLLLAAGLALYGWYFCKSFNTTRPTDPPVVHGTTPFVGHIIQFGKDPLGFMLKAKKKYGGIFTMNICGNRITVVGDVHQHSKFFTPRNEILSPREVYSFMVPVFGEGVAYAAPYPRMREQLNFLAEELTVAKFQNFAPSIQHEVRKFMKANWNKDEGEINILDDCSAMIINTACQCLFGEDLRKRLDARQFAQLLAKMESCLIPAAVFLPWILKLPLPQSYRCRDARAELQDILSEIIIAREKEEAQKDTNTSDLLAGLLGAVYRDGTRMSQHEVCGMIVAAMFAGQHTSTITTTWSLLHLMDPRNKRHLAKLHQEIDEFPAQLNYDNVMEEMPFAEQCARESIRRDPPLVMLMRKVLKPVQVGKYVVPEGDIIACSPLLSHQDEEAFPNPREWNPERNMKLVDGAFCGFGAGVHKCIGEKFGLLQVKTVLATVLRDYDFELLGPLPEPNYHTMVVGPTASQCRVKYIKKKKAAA
Putative lanosterol 14-alpha-demethylase, sequence (A2TEF2 whole entry): as the sequence (A2TEF2 1-480) above

O=C(N[C@@H](Cn1ccnc1)c1ccc(-c2ccccc2)cc1Cl)c1ccc(-c2nnc(-c3ccccc3)o2)cc1
CLhep predicted at 1 µM [1]: 24.8 mL/min/kg | CLhep predicted at 1 µM [2]: 46.9 mL/min/kg | concentration at 4 h [3]: 8 µM | concentration at 4 h [4]: 21 µM | logP [5]: 5.68 | CLint scaled at 1 µM [6]: 142 mL/min/kg | t1/2 [7]: 2.67 h | CLint scaled at 1 µM [8]: 34.2 mL/min/kg | t1/2 [9]: 1 h | Cmax [10]: 28 µM | concentration at 4 h [11]: 5 µM | concentration at 4 h [12]: 0.1 µM | Time [13]: < 10 h | concentration at 4 h [14]: 5 µM | concentration at 4 h [15]: 9 µM | CLint scaled at 1 µM [16]: 20.9 mL/min/kg | t1/2 [17]: 0.333 h | Cmax [18]: 28 µM | CLhep predicted at 1 µM [19]: 10.5 mL/min/kg

O=C(N[C@@H](Cn1ccnc1)c1ccc(Cl)cc1Cl)c1ccc(-c2nnc(-c3ccc(F)c(F)c3)o2)cc1
Activity (Mus musculus [20]): Non-Toxic | CLhep predicted at 1 µM [1]: 34.5 mL/min/kg | Activity (Mus musculus [21]): Non-Toxic | EC50 (Trypanosoma cruzi [22]): 1.6 nM | NOAEL (Mus musculus [23]): > 200 mg/kg | Kd [24]: 4.2 nM | EC50 (Trypanosoma cruzi [25]): 3 nM | Activity (Mus musculus [26]): Non-Toxic | inhibition [27]: Active | Activity (Mus musculus [28]): Non-Toxic | Activity (Mus musculus [29]): Non-Toxic | concentration at 4 h [3]: 46 µM | concentration at 4 h [4]: 38 µM | Activity (Mus musculus [30]): Non-Toxic | Kd [31]: 1.7 nM | Activity (Mus musculus [32]): Non-Toxic | Activity (Mus musculus [33]): Non-Toxic | Activity (Mus musculus [34]): Non-Toxic | Activity (Mus musculus [35]): Non-Toxic | CLint scaled at 1 µM [8]: 55.8 mL/min/kg | Activity (Mus musculus [36]): Non-Toxic | inhibition [37]: Active | Activity (Mus musculus [38]): Non-Toxic | Cmax [10]: 38 µM | concentration at 4 h [11]: 36 µM | concentration at 4 h [12]: 8 µM | Time [13]: 16 h | concentration at 4 h [14]: 28 µM | concentration at 4 h [15]: 36 µM | inhibition [39]: Active | Activity (Mus musculus [40]): Non-Toxic
